Tests used:
hCoV-229E = assay type: cell-based, human corona virus 229E; settings: for EC50: (*) mean of three independent experiments ± SEM
LN-229 (glioblastoma) = test: IncuCyte real-time proliferation assay, LN-229; assay type: cell-based; settings: LN-229, 72 h
[1] = tested on: Capan-1 (pancreatic adenocarcinoma); test: IncuCyte real-time proliferation assay, Capan-1; assay type: cell-based
[2] = tested on: HCT-116 (colorectal carcinoma); test: IncuCyte real-time proliferation assay, HCT-116; assay type: cell-based; settings: HCT-116, 72 h
[3] = tested on: NCI-H460 (lung carcinoma); test: IncuCyte real-time proliferation assay, NCI-H460; assay type: cell-based; settings: NCI-H460, 72 h
[4] = tested on: DND-41 (acute lymphoblastic leukemia); test: IncuCyte real-time proliferation assay, DND-41; assay type: cell-based
[5] = tested on: HL-60 (acute myeloid leukemia); test: IncuCyte real-time proliferation assay, HL-60; assay type: cell-based; settings: HL-60, 72 h
[6] = tested on: K-562 (chronic myeloid leukemia); test: IncuCyte real-time proliferation assay, K-562; assay type: cell-based
[7] = tested on: Z-138 (non-Hodgkin lymphoma); test: IncuCyte real-time proliferation assay, Z-138; assay type: cell-based; settings: Z-138, 72 h
[8] = tested on: peripheral blood mononuclear cells (PBMCs); test: In vitro apoptosis induction assay in PBMC; assay type: cell-based; settings: 72 h
In short: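 Counter-screen on normal PBMCs from two healthy donors. Cells were exposed to graded test-compound concentrations with Caspase-3/7 Green Reagent added. Activated intracellular caspase-3/7 cleaves the reagent at its DEVD motif, marking apoptotic cells. Propidium iodide staining separated dead from live cells. Read-out: numbers of apoptotic and dead cells.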

[9] = tested on: alpha-tubulin in HEp-2 cells; test: Tubulin immune fluorescence staining in HEp-2 cells; assay type: cell-based, human; settings: HEp-2 cells treated for 3 h
[10] = * mean of two independent experiments ± SEM
[11] = Capan-1, 72 h, * mean of two independent experiments ± SEM
[12] = DND-41, 72 h, * mean of two independent experiments ± SEM
[13] = K-562, 72 h, * mean of two independent experiments ± SEM

Structure (SMILES)	EC50 (hCoV-229E)	IC50 (LN-229 (glioblastoma); [10])	IC50 [1, 11]	IC50 [2, 10]	IC50 [3, 10]	IC50 [4, 12]	IC50 [5, 10]	IC50 [6, 13]	IC50 [7, 10]	CC50 (HEL 299 cells)	further results
Cc1cc(C)n(-c2nnc3n2NC(c2ccc(Cl)cc2)C(C(=O)c2ccc(Br)cc2)S3)n1 (racemic) [5 g, ( ±)-(4-Bromophenyl)(6-(4-chlorophenyl)-3-(3,5-dimethyl-1H-pyrazol-1-yl)-6,7-dihydro-5H-triazolo[3,4-b][1,3,4]thiadiazin-7-yl)methanone]	> 100 µM	> 100 µM	> 100 µM	> 100 µM	> 100 µM	> 100 µM	> 100 µM	> 100 µM	> 100 µM	> 100 µM	
Cc1cc(C)n(-c2nnc3n2NC(c2cc(F)c(F)c(F)c2)C(C(=O)c2ccccc2)S3)n1 (racemic) [5 k, ( ±)-(3-(3,5-Dimethyl-1H-pyrazol-1-yl)-6-(3,4,5-trifluorophenyl)-6,7-dihydro-5H-[1,2,4]triazole [3,4-b][1,3,4]thiadiazin-7-yl)(phenyl)methanone]	> 100 µM	> 100 µM	> 100 µM	> 100 µM	> 100 µM	> 100 µM	> 100 µM	> 100 µM	> 100 µM	> 100 µM	
COc1cc(C2Nn3c(nnc3-n3nc(C)cc3C)SC2C(=O)c2ccccc2)cc(OC)c1OC (racemic) [5 m, ( ±)-(3-(3,5-Dimethyl-1H-pyrazol-1-yl)-6-(3,4,5-trimethoxyphenyl)-6,7-dihydro-5H-[1,2,4]triazole [3,4-b][1,3,4]thiadiazin-7-yl)(phenyl)methanone]	95.7 µM	> 100 µM	> 100 µM	> 100 µM	> 100 µM	> 100 µM	> 100 µM	> 100 µM	> 100 µM	> 100 µM	
Cc1cc(C)n(-c2nnc3n2NC(c2cccs2)C(C(=O)c2ccc([N+](=O)[O-])cc2)S3)n1 (racemic) [5 s, ( ±)-(3-(3,5-Dimethyl-1H-pyrazol-1-yl)-6-(thiophen-2-yl)-6,7-dihydro-5H-[1,2,4]triazolo[3,4-b][1,3,4]thiadiazin-7-yl)(4-nitrophenyl)methanone]	> 100 µM	> 100 µM	> 100 µM	> 100 µM	> 100 µM	> 100 µM	> 100 µM	> 100 µM	> 100 µM	> 100 µM	
Cc1ccc(C(=O)C2Sc3nnc(-n4nc(C)cc4C)n3NC2c2ccc(C)cc2)cc1 (racemic) [Compound 5b, ( ±)-(3-(3,5-Dimethyl-1H-pyrazol-1-yl)-6-(p-tolyl)-6,7-dihydro-5H-[1,2,4]triazolo[3,4-b][1,3,4]thiadiazin-7-yl)(p-tolyl)methanone]	4.7 ± 0.5 µM	47.1 µM	57.5 µM	67.8 µM	> 100 µM	39.3 µM	50.9 µM	10.4 µM	48.4 µM	81.5 µM	selectivity index (hCoV-229E): favorable selectivity indexes
Cc1cc(C)n(-c2nnc3n2NC(c2ccc([N+](=O)[O-])cc2)C(C(=O)c2ccc([N+](=O)[O-])cc2)S3)n1 (racemic) [Compound 5c, ( ±)-(3-(3,5-Dimethyl-1H-pyrazol-1-yl)-6-(4-nitrophenyl)-6,7-dihydro-5H-[1,2,4]triazolo[3,4-b][1,3,4]thiadiazin-7-yl)(4-nitrophenyl)methanone]	24.4 µM	> 100 µM	> 100 µM	> 100 µM	> 100 µM	> 100 µM	> 100 µM	> 100 µM	> 100 µM	> 100 µM	
Cc1cc(C)n(-c2nnc3n2NC(c2ccccc2Br)C(C(=O)c2ccc(F)cc2)S3)n1 (racemic) [Compound 5e, ( ±)-(6-(2-Bromophenyl)-3-(3,5-dimethyl-1H-pyrazol-1-yl)-6,7-dihydro-5H-[1,2,4]triazolo[3,4-b][1,3,4]thiadiazin-7-yl)(4-fluorophenyl)methanone]	> 100 µM	> 100 µM	> 100 µM	> 100 µM	> 100 µM	> 100 µM	> 100 µM	> 100 µM	> 100 µM	> 100 µM	
Cc1ccc(C(=O)C2Sc3nnc(-n4nc(C)cc4C)n3NC2c2ccccc2Br)cc1 (racemic) [Compound 5f, ( ±)-(6-(2-Bromophenyl)-3-(3,5-dimethyl-1H-pyrazol-1-yl)-6,7-dihydro-5H-[1,2,4]triazolo[3,4-b][1,3,4]thiadiazin-7-yl)(p-tolyl)methanone]	3.2 ± 1.8 µM	> 100 µM	> 100 µM	> 100 µM	> 100 µM	> 100 µM	> 100 µM	> 100 µM	> 100 µM	> 100 µM	selectivity index (hCoV-229E): favorable selectivity indexes
Cc1ccc(C(=O)C2Sc3nnc(-n4nc(C)cc4C)n3NC2c2cc(F)c(F)c(F)c2)cc1 (racemic) [Compound 5j, ( ±)-(3-(3,5-Dimethyl-1H-pyrazol-1-yl)-6-(3,4,5-trifluorophenyl)-6,7-dihydro-5H-[1,2,4]triazole [3,4-b][1,3,4]thiadiazin-7-yl)(p-tolyl)methanone]	> 100 µM	2.7 ± 0.2 µM	2.3 ± 0.2 µM	2.5 ± 0.09 µM	56 µM	2.4 ± 0.4 µM	13 ± 2.8 µM	3.4 ± 0.2 µM	1.9 ± 0.03 µM	23.8 µM	viability of normal PBMCs ([8]; PBMC from two healthy donors, 100 to 0.16 µM): did not inhibit the viability; number of apoptotic and dead cells ([8]; PBMC, 100 µM, caspase-3/7 and PI): small increase in the number of apoptotic and dead cells; polymerization of tubulin [9]: inhibit the polymerization of tubulin in a dose-dependent manner
COc1ccc(C(=O)C2Sc3nnc(-n4nc(C)cc4C)n3NC2c2ccccc2Cl)cc1 (racemic) [Compound 5n, ( ±)-(6-(2-Chlorophenyl)-3-(3,5-dimethyl-1H-pyrazol-1-yl)-6,7-dihydro-5H-[1,2,4]triazolo[3,4-b][1,3,4]thiadiazin-7-yl)(4-methoxyphenyl)methanone]	> 100 µM	68.3 µM	63.1 µM	> 100 µM	> 100 µM	91.7 µM	71.2 µM	53.2 µM	53.9 µM	> 100 µM	
Cc1ccc(C(=O)C2Sc3nnc(-n4nc(C)cc4C)n3NC2c2ccco2)cc1 (racemic) [Compound 5r, ( ±)-(3-(3,5-Dimethyl-1H-pyrazol-1-yl)-6-(furan-2-yl)-6,7-dihydro-5H-[1,2,4]triazolo[3,4-b] [1,3,4]thiadiazin-7-yl)(p-tolyl)methanone]	> 100 µM	43.9 µM	54.3 µM	69 µM	47 µM	70.2 µM	54 µM	23.5 µM	50.2 µM	> 100 µM	
Cc1cc(C)n(-c2nnc3n2NC(c2ccco2)C(C(=O)c2ccc([N+](=O)[O-])cc2)S3)n1 (racemic) [Compound 5t, ( ±)-(3-(3,5-Dimethyl-1H-pyrazol-1-yl)-6-(furan-2-yl)-6,7-dihydro-5H-[1,2,4]triazolo[3,4-b][1,3,4]thiadiazin-7-yl)(4-nitrophenyl)methanone]	> 100 µM	62.7 µM	> 100 µM	> 100 µM	> 100 µM	> 100 µM	74.5 µM	79.3 µM	49.5 µM	> 100 µM	
COc1ccc(C2=C(C(=O)c3ccc([N+](=O)[O-])cc3)Sc3nnc(-n4nc(C)cc4C)n3N2)c(OC)c1 [Compound 5p, ( ±)-(6-(2,4-dimethoxyphenyl)-3-(3,5-dimethyl-1H-pyrazol-1-yl)-5H-[1,2,4]triazolo[3,4-b][1,3,4]thiadiazin-7-yl)(4-nitrophenyl)methanone]	> 100 µM	> 100 µM	> 100 µM	> 100 µM	> 100 µM	> 100 µM	> 100 µM	> 100 µM	> 100 µM	> 100 µM	
CC(=O)O[C@@]12CO[C@@H]1C[C@H](O)[C@@]1(C)C(=O)[C@H](O)C3=C(C)[C@@H](OC(=O)[C@H](O)[C@@H](NC(=O)OC(C)(C)C)c4ccccc4)C[C@@](O)([C@@H](OC(=O)c4ccccc4)[C@H]21)C3(C)C [Docetaxel, reference compound]											IC50 (LN-229 (glioblastoma); Homo sapiens): 0.0087 ± 0.0004 µM; IC50 ([1]; Homo sapiens, CAPAN-1, 72 h): 0.0042 ± 0.0021 µM; IC50 ([2]; Homo sapiens): 0.0009 ± 0.0008 µM; IC50 ([3]; Homo sapiens): 0.0038 ± 0.0029 µM; IC50 ([4]; DND41, 72 h): 0.0033 ± 0.0014 µM; IC50 ([5]; Homo sapiens): 0.0023 ± 0.0003 µM; IC50 ([6]; Homo sapiens, K562, 72 h): 0.0037 ± 0.0003 µM; IC50 ([7]; Homo sapiens): 0.0011 ± 0.0008 µM
CN[C@@H]1C[C@H]2O[C@@](C)([C@@H]1OC)n1c3ccccc3c3c4c(c5c6ccccc6n2c5c31)C(=O)NC4 [STS, staurosporine, reference compound]											IC50 (LN-229 (glioblastoma); Homo sapiens): 0.0229 ± 0.0021 µM; IC50 ([1]; Homo sapiens, CAPAN-1, 72 h): 0.0007 ± 0.0002 µM
